Our source for the Activity, IC50 and viability values is ChEMBL document CHEMBL1152898, “Synthesis and antitumor activity of some new xanthotoxin derivatives” (Eur J Med Chem, 2009).

One experiment deals with MCF7. The experiment in a line: Antitumor activity against human MCF7 cells after 72 hrs by MTS assay. The experiment is classed as functional, cell-based. The essentials: (§1)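 HeLa or MCF-7 cells were grown in Eagle's MEM with Earle's salts, 2 mM L-glutamine, 1.0 mM pyruvate, 0.1 mM NEAA and 10% FBS. MCF-7 medium also had 0.01 mg/mL insulin. Cells were seeded at 10⁴/well and dosed at 24 h, giving final 5, 10, 50, 100 µg/mL in 2.5% DMSO. After 72 h, MTS was read at 3 h with pre-reagent absorbance subtracted. Triplicates were compared with 2.5% DMSO controls.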
On the technique in general: Tetrazolium assays rely on reduction of a dye to a coloured formazan, in cell work by metabolically active cells.

The test system of experiment [1] is HeLa. As to the kind of experiment: Antitumor activity against human HeLa cells after 72 hrs by MTS assay. Type of experiment: functional, cell-based. A digest of the protocol:
as §1

The subject of experiment [2] is HeLa. As to the kind of experiment: Antitumor activity against human HeLa cells assessed as cell viability at 100 ug/ml after 72 hrs by MTS assay. Type of experiment: functional. The note with it: read-out: Activity. A digest of the protocol: as §1
Experiment [3] has as its system HeLa. As to the kind of experiment: Antitumor activity against human HeLa cells assessed as cell viability at 10 ug/ml after 72 hrs by MTS assay. Type of experiment: functional. The conditions noted are these: read-out: Activity. The essentials: as §1
Experiment [4] has as its system HeLa. The experiment in a line: Antitumor activity against human HeLa cells assessed as cell viability at 50 ug/ml after 72 hrs by MTS assay. The note with it: read-out: Activity. The experiment is classed as functional. The essentials:
as §1

Experiment [5] concerns HeLa. As to the kind of experiment: Antitumor activity against human HeLa cells assessed as cell viability at 5 ug/ml after 72 hrs by MTS assay. The experiment is classed as functional. The note with it: read-out: Activity. A digest of the protocol:
as §1

Converted amounts (≈) assume the structure as drawn. The source made the active and inactive calls. The rule behind the calls is not given here.

On to `CCNC(=S)Nc1c2ccoc2c(OC)c2oc(=O)ccc12`, for which the outcome in the experiment with MCF7 was inactive. Further, it took 23 µg/mL (≈ 72.2 µM) to reach half-maximal inhibition in the experiment with HeLa [1] (IC50). For the same molecule, the viability at 100 µg/mL in the experiment with HeLa [2] turned out to be 41%. Further, in the experiment with HeLa [3], the viability at 10 µg/mL stood at 70%. For the same molecule, in the experiment with HeLa [4], the viability at 50 µg/mL turned out to be 35%. Also, in the experiment with HeLa [5], the viability at 5 µg/mL came out at 101%.

On to `COc1c2occc2c(NC(=S)NCc2ccccc2)c2ccc(=O)oc12`, for which, in the experiment on MCF7, the outcome was inactive. The molecule also returned an IC50 in the experiment with HeLa [1] of 7.5 µg/mL (≈ 19.7 µM). Besides, the viability at 100 µg/mL with HeLa [2] came out at 35%. Moreover, in the experiment on HeLa [3], the viability at 10 µg/mL stood at 56%. Moreover, in the experiment with HeLa [4], the viability at 50 µg/mL came to 34%. Also, the viability at 5 µg/mL in the experiment on HeLa [5] worked out at 74%.

As to `COc1c2occc2c(/N=C/c2cccs2)c2ccc(=O)oc12`, in the experiment with MCF7, the result was inactive. For the same molecule, half-maximal inhibition in the experiment on HeLa [1] (IC50) was put at 7.2 µg/mL (≈ 22.1 µM). Also, the viability at 100 µg/mL in the experiment with HeLa [2] came to 28%. Further, the viability at 10 µg/mL in the experiment with HeLa [3] is 53%. For the same molecule, the viability at 50 µg/mL in the experiment with HeLa [4] was 32%. In the experiment on HeLa [5], the viability at 5 µg/mL turned out to be 70%.

On to `COc1c2occc2cc2ccc(=O)oc12` [METHOXSALEN], for which, in the experiment on MCF7, the result was inactive. In the experiment on HeLa [1], this molecule came in with an IC50 of 7.6 µg/mL (≈ 35.2 µM). Besides, the viability at 100 µg/mL in the experiment on HeLa [2] came to 16%. Also, the viability at 10 µg/mL in the experiment on HeLa [3] turned out to be 51%. In addition, the viability at 50 µg/mL with HeLa [4] turned out to be 21%. In addition, the viability at 5 µg/mL in the experiment on HeLa [5] came out at 62%.

Take `COc1c2occc2c(N2C(=O)CSC2c2ccc(Br)cc2)c2ccc(=O)oc12` (stereo not given): the result in the experiment on MCF7 was inactive. This molecule returned a 50% inhibitory concentration (IC50) in the experiment on HeLa [1] of 40 µg/mL (≈ 84.7 µM). Further, in the experiment with HeLa [2], the viability at 100 µg/mL was 26%. Also, the viability at 10 µg/mL in the experiment with HeLa [3] was 91%. The viability at 50 µg/mL in the experiment with HeLa [4] turned out to be 26%. Further, in the experiment with HeLa [5], the viability at 5 µg/mL was 82%.

By IC50 is commonly meant the concentration at which inhibition is half-maximal. Read a high IC50 as weaker potency.
